Screening results as filed in PubChem BioAssay.
Rows were chosen to be rich in hits. Some 2.4% of all compounds tested hit in one or more screens of this group.
NPY-Y2 antag = NPY-Y2 receptor antagonists, primary screen, cell-based. Neuropeptide Y receptor type 2 (Homo sapiens), P49146. NPY-Y2 expressing cells, antagonist mode. inhibition, % at 2.7 µM. actives 0.99% (n = 140,000); in the data active = inhibition above about 17%
NPY Y1 blocker = NPY-Y1 receptor antagonists, primary screen, cell-based; Neuropeptide Y receptor type 1 (Homo sapiens), P25929; HEK293-CNG Y1 cells, membrane potential fluorescence; NPY at EC95, then isoproterenol; inhibition, % at 3.6 µM; actives 1% (n = 200,000);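 active = inhibition above the campaign mean inhibition of all tested compounds plus 3 SD, cut at about 20% in these data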
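Material: HEK293 cells co-expressing NPY Y1 receptor and cyclic-nucleotide gated channel. Timing: compound incubation 1 h at room temperature, readout 45 min post-stimulation. Signal: fluorescence, membrane potential probe.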
NPY-Y1 PAM-ag = NPY-Y1 receptor potentiators or agonists, primary screen, cell-based; Neuropeptide Y receptor type 1 (Homo sapiens), P25929; NPY-Y1 expressing cells, potentiator/agonist activation; activation, % at 3.6 µM; actives 0.37% (n = 220,000); in the data active = activation above about 33%, passing the limit was not always enough;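 also: cells stimulated with NPY at EC10 then isoproterenol at EC100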
NPY-Y2 PAM-ag = NPY-Y2 potentiators or agonists, primary screen, cell-based | cells expressing NPY-Y2, potentiator/agonist read-out | actives 0.45% (n = 220,000) | activation, % at 3.6 µM | Neuropeptide Y receptor type 2 (Homo sapiens), P49146; in the data active = activation above about 27%;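 also: cells stimulated with NPY near EC25 plus isoproterenol at EC100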
S1P4 antag = S1P4 receptor antagonists, primary screen, cell-based; AID 1510, 2009; actives 0.26% (n = 220,000); Sphingosine 1-phosphate receptor 4 (Homo sapiens), O95977; S1P4-expressing cells, antagonist mode, reporter read-out; inhibition, % at 4.98 µM; in the data active = inhibition above about 29%
Target sequence (O95977 whole entry, looked up): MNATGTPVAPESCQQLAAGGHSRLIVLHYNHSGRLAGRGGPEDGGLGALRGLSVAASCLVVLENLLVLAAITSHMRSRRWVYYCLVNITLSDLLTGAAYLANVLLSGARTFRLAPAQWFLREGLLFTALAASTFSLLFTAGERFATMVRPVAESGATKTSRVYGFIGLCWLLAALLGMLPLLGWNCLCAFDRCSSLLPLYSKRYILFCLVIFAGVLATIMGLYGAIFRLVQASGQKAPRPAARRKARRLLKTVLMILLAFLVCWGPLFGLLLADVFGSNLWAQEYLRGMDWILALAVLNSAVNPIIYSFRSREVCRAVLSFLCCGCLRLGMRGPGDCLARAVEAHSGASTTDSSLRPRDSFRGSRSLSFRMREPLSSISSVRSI
S1P4 ag = S1P4 receptor agonists, primary screen, cell-based | Sphingosine 1-phosphate receptor 4 (Homo sapiens), O95977 | S1P4-expressing cell line, agonist reporter assay | activation, % at 4.98 µM | actives 0.35% (n = 220,000) | AID 1509, 2009; in the data active = activation above about 11%
Each line names hits and unclear results; the compound was inactive in the other large screens.

CC(O)c1c(OCc2ccccc2)ncnc1OCc1ccccc1 (centres undefined)	NPY Y1 blocker 32.9
O=C(CNCC1CCCO1)Nc1ccccc1N1CCOCC1 (centres undefined)	NPY-Y1 PAM-ag 41.8
C=CCNC(=S)NS(=O)(=O)c1cccs1	none (no result: NPY-Y2 antag)
O=C(Cc1cccs1)N(Cc1ccco1)C1(C(=O)NC2CCCCC2)CCCCC1	NPY-Y2 antag 29.6, NPY Y1 blocker 49.7
Cc1ccc(N/C(N)=N/c2nc(CSc3nnc(C)s3)cc(=O)[nH]2)c(C)c1	NPY Y1 blocker 20.4 (no result: NPY-Y2 antag)
COc1ccc2nc(NC(=O)C3CCN(S(=O)(=O)c4cccc5nsnc45)CC3)sc2c1	NPY-Y1 PAM-ag 47
CC(CN1CCN(C)CC1)OC(=O)c1cccc(Cl)c1 (centres undefined)	none (no result: NPY-Y2 antag, NPY Y1 blocker)
CC(C)Cn1cnc2c(c(-c3ccccc3)c(-c3ccccc3)n2Cc2ccco2)c1=N	NPY-Y2 antag 76.2, NPY Y1 blocker 40.2
O=C(NC1CCCCC1)C(c1cccs1)N(Cc1cccs1)C(=O)c1cccs1 (centres undefined)	NPY-Y2 antag 18.4, NPY Y1 blocker 40.6
COc1ccccc1OCc1n[nH]c(=S)n1Cc1ccccc1	none (no result: NPY-Y2 antag)
COC(=O)CN1C(c2ccc(OC)cc2)=Nc2ccc(Cl)cc2C1c1ccccc1 (centres undefined)	NPY-Y2 antag 22.9, NPY Y1 blocker 24.6
CCOc1ccccc1OCCN1CCC(Cc2ccccc2)CC1	NPY-Y2 antag 17.2, NPY Y1 blocker 26.4
CCC(C)(C)n1nnnc1C(C(C)C)N(Cc1cccnc1)Cc1ccco1 (centres undefined)	none (no result: NPY-Y2 antag)
COc1ccc(OCC(O)Cn2c(=N)n(CCN3CCOCC3)c3ccccc32)cc1 (centres undefined)	none
O=C(CCC(=O)N/N=C/c1ccc(Br)s1)NCc1ccccc1	none
CCOC(=O)N(NC(=O)C(O)(c1ccccc1)c1ccccc1)c1ccccc1	NPY-Y2 antag 20.1, NPY Y1 blocker 46.2
O=C(c1ccc(Br)cc1)c1cc([N+](=O)[O-])ccc1N1CCCCC1	NPY-Y2 antag 17, NPY Y1 blocker 38
O=C(c1ccc2c(c1)OCO2)N(Cc1cccs1)C1(C(=O)NC2CCCCC2)CCCCC1	NPY-Y2 antag 37.2, NPY Y1 blocker 54.9
N#Cc1nc(COc2ccc(F)cc2)oc1N1CCN(Cc2ccccc2)CC1	NPY-Y2 antag 31.9, NPY Y1 blocker 34.1
CC(C(=O)N1CCN(c2ccc(Cl)cc2)CC1)c1ncc(C(F)(F)F)cc1Cl (centres undefined)	none
CCc1nc2ccccc2c(C(=O)NCc2ccccc2)c1C	none (no result: NPY-Y2 antag)
CCn1c(SCC(=O)N2CCN(c3cccc(Cl)c3)CC2)nc2ccccc2c1=O	NPY-Y2 antag 23.9, NPY Y1 blocker 23.9
CCOCCCNS(=O)(=O)c1ccc(NC(=O)CN2C(=O)c3ccccc3C2=O)cc1	none (no result: NPY-Y2 antag)
COc1ccc(NC(=O)c2cc(S(=O)(=O)N3CCOCC3)cs2)cc1	none (no result: NPY-Y2 antag)
N=c1c2c(-c3ccccc3)c(-c3ccccc3)n(Cc3ccccc3)c2ncn1CCO	NPY-Y2 antag 63.2, NPY Y1 blocker 61.2
Cc1cccc(NC(=O)C2CCN(S(=O)(=O)c3cccc4nsnc34)CC2)n1	none
CCc1[nH]nc(C(=O)N2CCCC(CCC(=O)N3CCN(c4ccccn4)CC3)C2)c1C (centres undefined)	none (no result: NPY-Y2 antag)
O=C(Cc1cccs1)N(Cc1cccs1)C1(C(=O)NC2CCCC2)CCCCC1	NPY-Y2 antag 50.2, NPY Y1 blocker 50.8
N=c1n(Cc2ccccc2)c2ccccc2n1CC(O)COc1ccccc1 (centres undefined)	NPY-Y2 antag 43, NPY Y1 blocker 41
N=c1c2c(-c3ccccc3)c(-c3ccccc3)n(Cc3ccco3)c2ncn1CCCn1ccnc1	NPY-Y2 antag 41.4, NPY Y1 blocker 57.2
O=C(Cc1ccccc1Cl)Nc1cccnc1	none (no result: NPY-Y2 antag)
COC(=O)CN1C(c2cccc(Cl)c2)=Nc2ccc(Cl)cc2C1c1ccccc1 (centres undefined)	NPY-Y2 antag 27.6, NPY Y1 blocker 38.7
Cc1ccc(C2C(C#N)=C(N)N(c3cccnc3)C3=C2C(=O)CCC3)c(C)c1 (centres undefined)	none (no result: NPY-Y2 antag)
